Laboratory results from ChEMBL document CHEMBL4371006, “Discovery of N-[4-(Quinolin-4-yloxy)phenyl]benzenesulfonamides as Novel AXL Kinase Inhibitors” (J Med Chem, 2018).

How the values were obtained:
[1] = Protein binding in human plasma; format: ADME, cell-free; conditions: read-out: PPB (converted)
[2] = Protein binding in mouse plasma; format: ADME, cell-free; conditions: read-out: PPB (converted)
[3] = target: Angiopoietin-1 receptor (Homo sapiens) (UniProt Q02763); assay: Inhibition of TIE2 (unknown origin) using fluorescence labeled peptide as substrate at 10 uM by IMAP assay relative to control
Summary of the method: (§1)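 IMAP fluorescence-polarization kinase assay at 10 µmol/L compound, run in triplicate by a contract lab. A fluorescently labeled substrate peptide is phosphorylated, then nanoparticles carrying trivalent metal bind the phosphopeptide and slow its rotation. Read-out is fluorescence polarization, expressed as percent inhibition.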

[4] = target: Tyrosine-protein kinase receptor UFO (Homo sapiens) (UniProt P30530); assay: Inhibition of AXL (unknown origin) using fluorescence labeled peptide as substrate at 10 uM by IMAP assay relative to control; summary of the method: as §1
[5] = Intrinsic clearance in mouse liver microsomes at 5 uM after 60 mins in presence of NADPH by LC-MS/MS analysis; format: ADME, Microsome; conditions: read-out: CLH
Summary of the method: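 Compound at 5 µM with 1 mg/mL human or mouse liver microsomes plus an NADPH-regenerating system, in 100 mM potassium phosphate at 37°C. Reactions were stopped with acetonitrile at sampling times. Percent remaining versus time 0 was measured by HPLC, in duplicate.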

[6] = target: Tyrosine-protein kinase ABL1 (Homo sapiens) (UniProt P00519); assay: Inhibition of ABL (unknown origin) using fluorescence labeled peptide as substrate at 10 uM by IMAP assay relative to control
Summary of the method: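 IMAP fluorescence-polarization kinase assay: fluorescently labelled substrate peptide phosphorylated, then captured by trivalent-metal nanoparticles, slowing rotation. Compound at 10 µM, triplicates, percent inhibition reported.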

[7] = target: Angiopoietin-1 receptor (Homo sapiens) (UniProt Q02763); assay: Inhibition of TIE2 (unknown origin) using biotinylated peptide as substrate at 10 uM by TR-FRET assay relative to control
[8] = target: Tyrosine-protein kinase receptor UFO (Homo sapiens) (UniProt P30530); assay: Inhibition of AXL (unknown origin) using biotinylated peptide as substrate at 10 uM by TR-FRET assay relative to control
[9] = target: Platelet-derived growth factor receptor beta (Homo sapiens) (UniProt P09619); assay: Inhibition of PDGFRbeta (unknown origin) using biotinylated peptide as substrate at 10 uM by TR-FRET assay relative to control
[10] = Initial plasma concentration in mouse at 1 to 2 mg/kg, iv by LC/MS/MS analysis; format: ADME, organism-based
Summary of the method: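 Male ICR mice (n = 3) dosed iv via the tail vein at 2 or 1 mg/kg in 30% PEG400 and 5% ethanol in water. Jugular blood was collected into heparin and the plasma separated. Plasma levels were measured by LC/MS/MS after acetonitrile precipitation, and parameters were derived by noncompartmental software.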

MDA-MB-231 = assay: Antimigratory activity against human MDA-MB-231 cells assessed as inhibition of large cell aggregate formation after 5 hrs by matrigel assay; format: functional, cell-based; conditions: MDA-MB-231, 5 h
Summary of the method: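 MDA-MB-231 cells (7000/well) seeded on polymerized 3 mg/mL Matrigel (set ≥16 h at 37°C) in serum-free medium; inhibitor added at seeding, aggregates forming over 5 h.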

[11] = Efflux ratio of apparent permeability from basolateral to apical side over apical to basolateral side in human Caco2 cells at 10 uM after 2 hrs by LC-MS/MS analysis; format: ADME, cell-based; conditions: Caco-2
Summary of the method: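 Caco-2 monolayers differentiated 3 weeks, integrity checked by Lucifer yellow transport. Compound at 10 µM for 2 h; apical transport buffer (glucose, 10 mM HEPES, HBSS, pH 6.5, 100 µM Lucifer yellow), basolateral buffer pH 7.4. Papp = (dQ/dt)/C0A; efflux ratio = Papp(B→A)/Papp(A→B).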

[12] = target: Tyrosine-protein kinase CSK (Homo sapiens, UniProt P41240); assay: Binding affinity to CSK in SILAC-labeled human MDA-MB-231 cells lysate by mass spectrometry based kinAffinity assay; format: subcellular
Summary of the method: (§2)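 Chemical proteomics: MDA-MB-231 lysate bound to matrix of immobilized broad kinase inhibitors at several densities (BC50), then competed with increasing free compound (CC50); proteins quantified by mass spectrometry, Kd via Cheng-Prusoff. Two competition formats run in parallel to check equilibrium.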

Focal adhesion kinase 1 = Focal adhesion kinase 1 (Homo sapiens, UniProt Q05397); assay: Binding affinity to FAK in SILAC-labeled human MDA-MB-231 cells lysate by mass spectrometry based kinAffinity assay; format: subcellular; summary of the method: as §2
[13] = target: Mitogen-activated protein kinase kinase kinase 20 (Homo sapiens, UniProt Q9NYL2); assay: Binding affinity to ZAK in SILAC-labeled human MDA-MB-231 cells lysate by mass spectrometry based kinAffinity assay; format: subcellular
Summary of the method: (§3)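 MDA-MB-231 lysate applied to KinAffinity matrix of immobilized broadband kinase inhibitors at graded densities to obtain BC50 per target. Competition then run with increasing free compound to give CC50; Kd derived by Cheng-Prusoff. Two competition experiments in parallel to check equilibrium, one with lysate pre-incubated with compound before adding matrix. Quantitation by mass spectrometry.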

[14] = target: Serine/threonine-protein kinase 10 (Homo sapiens, UniProt O94804); assay: Binding affinity to LOK in SILAC-labeled human MDA-MB-231 cells lysate by mass spectrometry based kinAffinity assay; format: subcellular; summary of the method: as §2
[15] = target: Tyrosine-protein kinase Fyn (Homo sapiens, UniProt P06241); assay: Binding affinity to FYN in SILAC-labeled human MDA-MB-231 cells lysate by mass spectrometry based kinAffinity assay; format: subcellular; summary of the method: as §2
[16] = target: Proto-oncogene tyrosine-protein kinase Src (Homo sapiens, UniProt P12931); assay: Binding affinity to SRC in SILAC-labeled human MDA-MB-231 cells lysate by mass spectrometry based kinAffinity assay; format: subcellular; summary of the method: as §3
[17] = target: Epidermal growth factor receptor (Homo sapiens, UniProt P00533); assay: Binding affinity to EGFR in SILAC-labeled human MDA-MB-231 cells lysate by mass spectrometry based kinAffinity assay; format: subcellular; summary of the method: as §2
[18] = target: MAP/microtubule affinity-regulating kinase 3 (Homo sapiens, UniProt P27448); assay: Binding affinity to MARK3 in SILAC-labeled human MDA-MB-231 cells lysate by mass spectrometry based kinAffinity assay; format: subcellular; summary of the method: as §2
[19] = target: Tyrosine-protein kinase Fer (Homo sapiens, UniProt P16591); assay: Binding affinity to FER in SILAC-labeled human MDA-MB-231 cells lysate by mass spectrometry based kinAffinity assay; format: subcellular; summary of the method: as §2
[20] = target: Serine/threonine-protein kinase ULK3 (Homo sapiens, UniProt Q6PHR2); assay: Binding affinity to ULK3 in SILAC-labeled human MDA-MB-231 cells lysate by mass spectrometry based kinAffinity assay; format: subcellular; summary of the method: as §3

Chain of Angiopoietin-1 receptor (Homo sapiens) (Q02763 whole entry): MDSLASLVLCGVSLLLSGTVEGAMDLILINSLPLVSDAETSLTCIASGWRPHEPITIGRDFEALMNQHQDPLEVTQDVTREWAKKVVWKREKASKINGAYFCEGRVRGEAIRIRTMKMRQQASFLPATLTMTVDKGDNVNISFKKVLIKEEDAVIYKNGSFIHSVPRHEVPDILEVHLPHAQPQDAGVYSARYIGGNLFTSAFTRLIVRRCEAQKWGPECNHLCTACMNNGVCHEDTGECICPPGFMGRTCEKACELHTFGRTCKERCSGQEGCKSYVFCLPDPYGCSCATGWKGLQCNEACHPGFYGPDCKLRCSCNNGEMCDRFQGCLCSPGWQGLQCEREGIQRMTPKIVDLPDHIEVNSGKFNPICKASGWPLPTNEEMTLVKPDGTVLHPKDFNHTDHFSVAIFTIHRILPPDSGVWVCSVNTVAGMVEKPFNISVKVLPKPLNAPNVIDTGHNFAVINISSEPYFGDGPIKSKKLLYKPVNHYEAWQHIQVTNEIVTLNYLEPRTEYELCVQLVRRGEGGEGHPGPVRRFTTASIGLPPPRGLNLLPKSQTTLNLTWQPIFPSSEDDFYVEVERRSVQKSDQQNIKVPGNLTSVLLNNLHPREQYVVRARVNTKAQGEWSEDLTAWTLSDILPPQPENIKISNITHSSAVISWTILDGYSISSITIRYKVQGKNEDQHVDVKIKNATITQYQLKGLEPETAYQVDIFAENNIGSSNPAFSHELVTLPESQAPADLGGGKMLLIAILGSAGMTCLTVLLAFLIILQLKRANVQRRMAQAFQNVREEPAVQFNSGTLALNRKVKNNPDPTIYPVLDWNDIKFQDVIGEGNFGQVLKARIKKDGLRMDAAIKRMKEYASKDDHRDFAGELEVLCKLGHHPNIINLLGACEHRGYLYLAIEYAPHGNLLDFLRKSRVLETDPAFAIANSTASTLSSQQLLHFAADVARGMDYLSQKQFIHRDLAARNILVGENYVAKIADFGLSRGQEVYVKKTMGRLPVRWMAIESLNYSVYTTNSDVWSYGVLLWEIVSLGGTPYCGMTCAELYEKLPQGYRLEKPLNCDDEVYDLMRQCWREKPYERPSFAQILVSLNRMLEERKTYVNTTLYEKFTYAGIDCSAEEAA
Chain of Platelet-derived growth factor receptor beta (Homo sapiens) (P09619 whole entry): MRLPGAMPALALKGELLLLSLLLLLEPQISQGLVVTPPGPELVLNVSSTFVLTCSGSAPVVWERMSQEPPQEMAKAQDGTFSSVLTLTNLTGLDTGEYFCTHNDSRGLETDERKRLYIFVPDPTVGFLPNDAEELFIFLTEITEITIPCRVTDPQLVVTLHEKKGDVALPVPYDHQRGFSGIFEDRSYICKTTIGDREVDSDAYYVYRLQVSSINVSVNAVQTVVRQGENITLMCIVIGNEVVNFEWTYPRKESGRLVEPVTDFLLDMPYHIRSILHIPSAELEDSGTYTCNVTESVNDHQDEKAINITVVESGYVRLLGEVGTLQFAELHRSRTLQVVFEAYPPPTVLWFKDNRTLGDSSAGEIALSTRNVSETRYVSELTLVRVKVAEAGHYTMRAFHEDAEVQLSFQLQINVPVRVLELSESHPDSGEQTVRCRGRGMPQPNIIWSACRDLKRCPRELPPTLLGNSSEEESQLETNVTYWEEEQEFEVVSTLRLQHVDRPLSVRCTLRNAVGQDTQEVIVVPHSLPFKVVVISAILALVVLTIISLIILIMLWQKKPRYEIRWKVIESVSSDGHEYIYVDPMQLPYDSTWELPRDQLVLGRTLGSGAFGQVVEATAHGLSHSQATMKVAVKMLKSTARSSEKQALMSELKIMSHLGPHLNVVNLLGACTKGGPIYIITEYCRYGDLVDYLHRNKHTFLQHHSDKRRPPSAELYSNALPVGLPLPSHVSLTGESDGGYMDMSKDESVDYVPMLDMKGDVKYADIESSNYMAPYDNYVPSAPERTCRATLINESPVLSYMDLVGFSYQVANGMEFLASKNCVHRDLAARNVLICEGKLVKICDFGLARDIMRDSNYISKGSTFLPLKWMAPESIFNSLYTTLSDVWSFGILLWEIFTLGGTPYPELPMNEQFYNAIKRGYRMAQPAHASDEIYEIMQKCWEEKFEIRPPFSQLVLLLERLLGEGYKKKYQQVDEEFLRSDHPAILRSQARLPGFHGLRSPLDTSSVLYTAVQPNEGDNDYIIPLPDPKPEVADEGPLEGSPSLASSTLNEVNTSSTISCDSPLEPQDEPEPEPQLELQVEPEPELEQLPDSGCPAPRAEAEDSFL
Chain of Tyrosine-protein kinase ABL1 (Homo sapiens) (P00519 whole entry): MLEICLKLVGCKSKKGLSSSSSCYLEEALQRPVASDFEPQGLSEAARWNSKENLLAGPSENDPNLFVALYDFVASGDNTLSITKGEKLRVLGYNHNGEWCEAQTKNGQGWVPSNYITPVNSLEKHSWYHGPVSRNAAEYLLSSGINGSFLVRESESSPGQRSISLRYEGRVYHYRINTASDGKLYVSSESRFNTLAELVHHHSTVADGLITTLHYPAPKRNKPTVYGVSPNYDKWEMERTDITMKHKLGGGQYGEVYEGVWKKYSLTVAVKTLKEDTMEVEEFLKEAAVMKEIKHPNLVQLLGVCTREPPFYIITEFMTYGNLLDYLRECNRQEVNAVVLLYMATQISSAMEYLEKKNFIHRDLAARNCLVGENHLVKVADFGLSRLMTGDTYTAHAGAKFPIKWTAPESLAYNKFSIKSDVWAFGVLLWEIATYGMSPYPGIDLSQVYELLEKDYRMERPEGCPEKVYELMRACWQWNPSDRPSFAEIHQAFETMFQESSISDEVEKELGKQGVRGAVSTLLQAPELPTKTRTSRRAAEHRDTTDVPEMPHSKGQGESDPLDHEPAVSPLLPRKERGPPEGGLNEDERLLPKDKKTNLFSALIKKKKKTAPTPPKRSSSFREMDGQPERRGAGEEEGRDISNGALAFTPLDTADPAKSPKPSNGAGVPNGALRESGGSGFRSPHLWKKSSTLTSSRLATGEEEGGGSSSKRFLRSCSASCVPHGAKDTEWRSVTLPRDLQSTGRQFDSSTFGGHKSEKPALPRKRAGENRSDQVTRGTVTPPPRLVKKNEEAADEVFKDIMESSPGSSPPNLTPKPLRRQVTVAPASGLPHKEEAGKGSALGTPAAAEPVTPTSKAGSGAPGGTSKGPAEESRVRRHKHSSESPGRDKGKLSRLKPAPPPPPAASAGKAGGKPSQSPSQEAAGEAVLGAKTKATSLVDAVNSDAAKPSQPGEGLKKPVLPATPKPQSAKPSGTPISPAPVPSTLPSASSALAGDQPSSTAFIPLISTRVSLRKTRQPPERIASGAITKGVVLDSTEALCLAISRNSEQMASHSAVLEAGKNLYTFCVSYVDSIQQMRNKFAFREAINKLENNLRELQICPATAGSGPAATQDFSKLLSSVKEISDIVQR
Chain of Tyrosine-protein kinase receptor UFO (Homo sapiens) (P30530 whole entry): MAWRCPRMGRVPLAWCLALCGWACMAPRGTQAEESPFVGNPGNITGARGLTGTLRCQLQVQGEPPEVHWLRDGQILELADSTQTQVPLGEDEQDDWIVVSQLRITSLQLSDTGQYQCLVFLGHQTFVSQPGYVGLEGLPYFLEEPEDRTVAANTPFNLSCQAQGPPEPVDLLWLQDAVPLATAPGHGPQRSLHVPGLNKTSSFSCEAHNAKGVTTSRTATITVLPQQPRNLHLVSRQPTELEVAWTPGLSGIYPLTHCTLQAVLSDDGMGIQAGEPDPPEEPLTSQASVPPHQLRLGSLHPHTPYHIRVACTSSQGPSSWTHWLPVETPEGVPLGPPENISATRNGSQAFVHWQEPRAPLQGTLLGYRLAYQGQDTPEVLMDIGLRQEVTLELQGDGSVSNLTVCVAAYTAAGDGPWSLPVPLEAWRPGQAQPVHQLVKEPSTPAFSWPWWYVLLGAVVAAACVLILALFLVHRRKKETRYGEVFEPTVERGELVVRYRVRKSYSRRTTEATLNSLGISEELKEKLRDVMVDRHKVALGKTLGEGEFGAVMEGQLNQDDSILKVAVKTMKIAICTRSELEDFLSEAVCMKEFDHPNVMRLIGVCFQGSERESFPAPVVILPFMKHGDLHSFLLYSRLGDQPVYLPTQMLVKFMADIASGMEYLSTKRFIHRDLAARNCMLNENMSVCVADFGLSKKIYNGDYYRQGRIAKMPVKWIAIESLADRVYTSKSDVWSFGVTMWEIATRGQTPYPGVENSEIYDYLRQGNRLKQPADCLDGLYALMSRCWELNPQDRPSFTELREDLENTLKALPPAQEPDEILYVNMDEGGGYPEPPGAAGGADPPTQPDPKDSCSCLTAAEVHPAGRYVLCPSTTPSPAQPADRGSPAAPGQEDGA
Chain of Proto-oncogene tyrosine-protein kinase Src (P12931 2-536 limits assumed): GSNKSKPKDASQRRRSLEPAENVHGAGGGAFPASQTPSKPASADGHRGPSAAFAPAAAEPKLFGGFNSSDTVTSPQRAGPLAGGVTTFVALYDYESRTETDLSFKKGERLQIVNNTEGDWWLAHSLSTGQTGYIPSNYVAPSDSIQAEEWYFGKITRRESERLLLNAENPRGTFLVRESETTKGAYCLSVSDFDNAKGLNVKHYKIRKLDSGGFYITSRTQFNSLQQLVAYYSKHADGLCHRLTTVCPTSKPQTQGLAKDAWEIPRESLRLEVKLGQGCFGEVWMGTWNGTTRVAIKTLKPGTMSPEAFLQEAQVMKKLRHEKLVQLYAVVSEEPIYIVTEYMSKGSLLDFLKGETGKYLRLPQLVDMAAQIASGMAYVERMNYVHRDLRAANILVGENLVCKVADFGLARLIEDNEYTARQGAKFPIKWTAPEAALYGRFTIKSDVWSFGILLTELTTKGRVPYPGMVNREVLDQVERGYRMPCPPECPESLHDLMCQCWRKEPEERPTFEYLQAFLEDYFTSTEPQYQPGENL

Row | Efficacy [3] [%] | Efficacy [4] [%] | Efficacy [6] [%] | Efficacy [7] [%] | Efficacy [8] [%] | Efficacy [9] [%] | IC50 (MDA-MB-231) [nM] | Kd(free) [12] [nM] | Kd(free) (Focal adhesion kinase 1) [nM] | Kd(free) [13] [nM] | Kd(free) [14] [nM] | Kd(free) [15] [nM] | Kd(free) [16] [nM] | Kd(free) [17] [nM] | Kd(free) [18] [nM] | Structure (SMILES) | fraction unbound [1] | fraction unbound [2] | microsomal CLint at 5 µM [5] [µL/min/mg] | C0 [10] [ng/mL] | efflux ratio at 2 h, 10 µM [11] | other results
1 | 83 to 100 | 83 to 100 | 83 to 100 | 83 to 100 | 83 to 100 | 83 to 100 | 158 |  |  |  |  |  |  |  |  | COc1cc2c(Oc3ccc(NS(=O)(=O)c4ccccc4C(F)(F)F)cc3F)ccnc2cc1OCCCN1CCN(C)CC1 |  |  |  |  |  | 
2 | 83 to 100 | 83 to 100 | 83 to 100 | 83 to 100 | 83 to 100 | 83 to 100 | 156 | 30 | 2212 | 3210 | 3039 | 38 | 96 | 16 | 5622 | COc1cc2c(Oc3ccc(NS(=O)(=O)c4c(F)cccc4F)cc3F)ccnc2cc1OCCCN1CCN(C)CC1 |  |  |  |  |  | Kd(free) [19]: 304 nM; Kd(free) [20]: > 2513 nM
3 | 83 to 100 | 83 to 100 | 83 to 100 | 83 to 100 | 83 to 100 | 83 to 100 | 158 | 270 | 4445 | 1180 | 3780 | 64 | 254 | 122 | 3854 | COc1cc2c(Oc3ccc(NS(=O)(=O)c4cc(F)ccc4F)cc3F)ccnc2cc1OCCCN1CCN(C)CC1 | 0.009 | 0.028 | 143 | 310 | 2.3 | Kd(free) [19]: 679 nM; Kd(free) [20]: > 2514 nM

Row | Structure (SMILES) | Efficacy [3] [%] | Efficacy [4] [%] | Efficacy [6] [%] | Efficacy [7] [%] | Efficacy [8] [%] | Efficacy [9] [%] | IC50 (MDA-MB-231) [nM] | Kd(free) [12] [nM] | Kd(free) (Focal adhesion kinase 1) [nM] | Kd(free) [13] [nM] | Kd(free) [14] [nM] | Kd(free) [15] [nM] | Kd(free) [16] [nM] | Kd(free) [17] [nM] | Kd(free) [18] [nM] | fraction unbound [1] | fraction unbound [2] | microsomal CLint at 5 µM [5] [µL/min/mg] | C0 [10] [ng/mL] | efflux ratio at 2 h, 10 µM [11] | other results
4 | COc1cc2c(Oc3ccc(NS(=O)(=O)c4cc(F)ccc4F)cc3F)ccnc2cc1OCCCN1CCCC(C)C1 (stereo not drawn) | 83 to 100 | 83 to 100 | 83 to 100 | 83 to 100 | 83 to 100 | 83 to 100 | 185 |  |  |  |  |  |  |  |  | 0.015 | 0.041 | 19.1 | 216 | 6.6 | 
